Active and inactive are the calls of the source.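 How the source made its calls: active means compounds whose mean IC50 across repeat dose response tests falls below a set limit; inactive means the rest.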
Tested on: AML12 mouse hepatocytes, BODIPY lipid droplet imaging
Assay: hepatocyte lipid droplet accumulation inhibitors, dose response, imaging, AML12 mouse hepatocytes, high-content (AID 463191)
Conditions: cells loaded with 100 µM oleic acid
In short: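 Material: mouse AML12 hepatocytes; dosing: Seven-point series from 32 to 0.5 µM, 0.32% DMSO; schedule: ~20 h pre-growth at 37 °C, overnight treatment; benchmarks: Triacsin-C at 5 µM as positive control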

Row | Structure (SMILES) | IC50
1 | Cc1ccc(-n2nc3c(=O)n(CC(=O)NC(C)CCc4ccccc4)nc(C)c3c2C)cc1 (stereo unspecified) | 581 nM
2 | COc1ccc(OC)c(NC(=O)Cc2coc3ccc4ccccc4c23)c1 | 11400 nM (inactive)
3 | CCOc1ccc(CN(C)C(=O)CNC(=O)c2ccc3ccccc3c2)cc1OC | 809 nM
4 | Cc1cccc(C(C(=O)NC2CCCC2)N(C(=O)c2csnn2)C2CCCC2)c1 (stereo unspecified) | 23900 nM (inactive)
5 | CCc1c(C#N)c(SCCC(=O)Nc2ccc(OC)cc2)nc2c1C(=O)CC(C)(C)C2 | 5310 nM (inactive)
6 | CCOc1ccc(CCNC(=O)C2CC=CCC2C(=O)OC(C)C)cc1OCC (stereo unspecified) | 746 nM
7 | CCOc1ccc(CCNC(=O)CCNS(=O)(=O)c2ccc(Br)cc2)cc1OCC | 3650 nM
8 | c1ccc(-c2csc(NNC3=NCCCCC3)n2)cc1 | 702 nM
9 | CC(=O)Nc1ccc(-c2csc(NC(=O)Cc3cccc(F)c3)n2)cc1 | 1800 nM
10 | CCOc1cc2c(cc1OCC)C(c1ccc(OC)cc1)N(c1ccccc1)C(=O)C2 (stereo unspecified) | > 32000 nM (inactive)
11 | CCOc1ccc(CCNC(=O)c2cc(-c3ccccc3)c(N3CCOCC3)s2)cc1OCC | < 500 nM
12 | CCOc1ccc(CCNC(=O)COC(=O)/C=C/c2ccc(OCC#N)c(OC)c2)cc1OCC | 21000 nM (inactive)
13 | CCOc1ccc(CCNC(=O)CCS(=O)(=O)c2ccc(Br)cc2)cc1OCC | 3270 nM
14 | CCCc1cc(N2CCCC2)n2nc(C)c(-c3ccccc3)c2n1 | 1100 nM
15 | CC1CCCN(C(=O)c2ccc3c(c2NCCO)C(=O)c2ccccc2C3=O)C1 (stereo unspecified) | 765 nM
16 | O=C(Nc1nc(-c2ccc(-c3ccccc3)cc2)cs1)C1CCCO1 (stereo unspecified) | 2230 nM
17 | COc1ccc(C(=O)OC(C)C(=O)NC(C)CCc2ccccc2)cc1OC (stereo unspecified) | 2560 nM
18 | Cc1cc(N2CCOCC2)n2nc(C)c(-c3ccc(Cl)cc3)c2n1 | 1310 nM
19 | COc1ccc(/C=C(\NC(=O)c2ccc(OCC(C)C)cc2)C(=O)OCc2ccco2)cc1 | 2710 nM
20 | CCOc1ccc(CCNC(=O)Cn2ncn3nc(-c4ccc(OC)cc4)cc3c2=O)cc1OCC | < 500 nM
21 | Cc1cc(C)c(C(=O)NC2CCCc3c2cnn3-c2cccc(C)c2C)o1 (stereo unspecified) | 21600 nM (inactive)
22 | COc1ccc(C(C(=O)NC(C)(C)C)N(Cc2ccco2)C(=O)CCC(=O)Nc2cc(C)on2)cc1 (stereo unspecified) | 4840 nM
23 | COc1ccc(C2(c3ccc(OC)cc3)NC(=O)N(CC(=O)Nc3cc(C)ccc3OC)C2=O)cc1 | < 500 nM
24 | CCOc1ccc(CCNC(=O)CN2CCN(Cc3ccc(F)cc3)C2=O)cc1OCC | 1830 nM
25 | CCOc1ccc(CCNC(=O)CN2C(=O)NC3(CCCC3)C2=O)cc1OCC | 1070 nM
26 | CCOC(=O)c1cc(CC)sc1NC(=O)C1CC(=O)NN1Cc1ccccc1 (stereo unspecified) | 573 nM

Row | Structure (SMILES) | IC50
27 | CCCCc1ccc(NC(=O)CSc2nnc(C)c(=O)n2N)cc1 | 1270 nM
28 | CCCCn1c(=O)[nH]c(=O)c2c1nc(-c1ccc(-c3ccccc3)cc1)n2C | 9970 nM (inactive)
29 | COCc1ccc(C(=O)NC2CCCc3c2cnn3-c2ccc(C)c(C)c2)o1 (stereo unspecified) | 2440 nM
30 | COc1ccc(CN(C)C(=O)CNC(=O)Cc2cccc3ccccc23)c(OC)c1OC | 4550 nM
31 | COc1ccc(C(C(=O)NC(C)(C)C)N(CC2CCCO2)C(=O)CCC(=O)Nc2cc(C)on2)cc1 (stereo unspecified) | 4950 nM
32 | CCOc1cc2c(cc1OCC)C(c1ccccc1)N(c1ccccc1)C(=O)C2 (stereo unspecified) | 973 nM
33 | CCc1ccc(NC(=O)CSc2nc3ccccc3nc2N2CCCC2)cc1 | 1940 nM
34 | CCOc1ccc(CCNC(=O)Cn2cccc2C(=O)c2ccccc2C)cc1OCC | 867 nM
35 | CCOc1ccccc1NC(=O)CCCNC(=O)c1ccc(Cl)cc1 | 10700 nM (inactive)
36 | CCOc1ccccc1Nc1nnc(SC(C)C(=O)Nc2nc(-c3ccccc3)cs2)s1 (stereo unspecified) | 1250 nM
37 | COc1ccc(-c2csc(NNC3=NCCCCC3)n2)cc1 | 1420 nM
38 | CCOc1ccc(CCNC(=O)CCOc2cc(C)ccc2C)cc1OCC | < 500 nM
39 | COC(=O)/C(=C/c1ccc2c(c1)c1ccccc1n2C)NC(=O)c1ccccc1 | 4240 nM
40 | Cc1ccc(-n2nc3c(=O)n(CC(=O)NCCCc4ccccc4)nc(C)c3c2C)cc1 | 4240 nM
41 | COc1ccccc1NS(=O)(=O)c1ccc(N/N=C/c2c(C)nn(-c3ccccc3)c2N2CCCC2)c([N+](=O)[O-])c1 | < 500 nM
42 | CCOc1ccc(CCNC(=O)Cn2c(-c3nonc3N)nc3ccccc32)cc1OCC | 580 nM
43 | COc1ccc(C(C(=O)NC2CCCC2)N(CCC(C)C)C(=O)CCC(=O)Nc2cc(C)on2)cc1 (stereo unspecified) | 5900 nM (inactive)
44 | CCC(C)(C)NC(=O)C(c1sccc1C)N(Cc1ccco1)C(=O)c1csnn1 (stereo unspecified) | 11900 nM (inactive)
45 | CCOc1ccc(CCNC(=O)CN2C(=O)NC(CCSC)C2=O)cc1OCC (stereo unspecified) | 1260 nM
46 | Cc1ccc(CNC(=O)c2ccc(N3CCC4(CC3)CC(c3ccccc3)=NO4)c(N)c2)cc1 | 3450 nM
47 | CCOc1ncccc1C(=O)OC(C)C(=O)Nc1ccc(CC)cc1 (stereo unspecified) | 2640 nM
48 | COc1cc(NC(=O)c2cccs2)c(OC)cc1NC(=O)CCC(=O)Nc1ccc2ncccc2c1 | 2230 nM
49 | CCOc1ccc(CCNC(=O)Cn2nc(C)n3cccc3c2=O)cc1OCC | 2000 nM
50 | Cc1cc(N2CCOCC2)n2nc(C)c(-c3ccccc3Cl)c2n1 | 1050 nM
51 | CCc1ccc(NC(=O)CNC(=O)[C@@H]2Cc3ccccc3CN2C(=O)OC(C)(C)C)cc1 | 5020 nM (inactive)
52 | CCOc1ccc(CCNC(=O)COC(=O)/C=C/c2ccc(C)o2)cc1OCC | 7620 nM (inactive)

Row | Structure (SMILES) | IC50
53 | COc1ccccc1CNS(=O)(=O)c1ccc2c(c1)CC(C)N2C(=O)C1CCC1 (stereo unspecified) | 680 nM
54 | COc1ccc(Cl)cc1NC(=O)CN(C)C(=O)CCCc1c[nH]c2ccccc12 | 2300 nM
55 | CCCc1cc(N2CCOCC2)n2nc(C)c(-c3ccccc3)c2n1 | < 500 nM
56 | CCOc1ccc(CCNC(=O)COC(=O)c2cccnc2OCC)cc1OCC | 2290 nM
57 | COc1ccc(CCNC(=O)CCOc2cc(C)ccc2C)cc1OC | 4550 nM
58 | CC(=O)c1cccc(N=Nc2c(-c3ccccc3)[nH]n(-c3ccccc3)c2=O)c1 | 633 nM
59 | COc1ccc(C(C(=O)NC(C)(C)C)N(Cc2ccc(C)cc2)C(=O)CCC(=O)Nc2cc(C)on2)cc1 (stereo unspecified) | 2300 nM
60 | CCOc1ccc(CCNC(=O)CCC(=O)N2CCOc3ccc(C)cc32)cc1OCC | 1440 nM
61 | CCc1nn2c(N3CCOCC3)cc(C)nc2c1-c1ccc(F)cc1 | < 500 nM
62 | Cc1cc(C(=O)OC(C)C(=O)Nc2nc(-c3ccccc3)cs2)c(C)o1 (stereo unspecified) | 758 nM
63 | COc1ccc(NC(=O)CSc2nc3ccccc3nc2N2CCCCC2)cc1 | 1180 nM
64 | CCOc1ccc(CCNC(=O)CN2CCN(Cc3ccccc3C)C2=O)cc1OCC | 924 nM
65 | CCOc1ccc(CCNC(=O)c2ccc3ccccc3n2)cc1OCC | 1310 nM
66 | CCOc1ccc(CCNC(=O)CCS(=O)(=O)c2ccc(OC)cc2)cc1OCC | 2720 nM
67 | COc1ccc2c(c1)c(CC(=O)Nc1ccc(C(C)=O)cc1)c(C)n2C(=O)c1ccc(Cl)cc1 | 2880 nM
68 | CCOc1cc(CNC(=O)CCCn2c(=O)c3cccn3c3cccnc32)cc(OCC)c1OCC | 540 nM
69 | Cc1ccc(CNC(=O)c2ccc(N3CCC4(CC3)CC(c3ccccc3)=NO4)c(NC(=O)c3ccc(Br)cc3)c2)cc1 | < 500 nM
70 | COc1ccc(C(=O)OC(C)C(=O)Nc2cc(C(F)(F)F)ccc2Cl)c(OC)c1OC (stereo unspecified) | 850 nM
71 | CCOc1ccc(C(C)NC(=O)Cc2ccccc2F)cc1OCC (stereo unspecified) | 6250 nM (inactive)
72 | Cc1cc(C)cc(NC(=O)CSc2nc3ccccc3nc2N2CCCC2)c1 | 2110 nM
73 | COc1ccc(CCNC(=O)c2ccc(CNc3nc(=S)[nH]c4ccccc34)cc2)cc1OC | 1280 nM
74 | CC1CCN(C2=C(NS(=O)(=O)c3ccc(Br)cc3)C(=O)c3ccccc3C2=O)CC1 | 703 nM
75 | COc1ccc(C)cc1NC(=O)C/C(C)=N/NC(=O)Cc1cccc2ccccc12 | 13800 nM (inactive)
76 | CCOc1ccc(CCNC(=O)COC(=O)c2cc(OC)cc(OC)c2)cc1OCC | 6120 nM (inactive)
77 | CCOc1ccc(CCNC(=O)CS(=O)Cc2nc(-c3ccc(OC)cc3)oc2C)cc1OCC (stereo unspecified) | 2110 nM
78 | Cc1ccc(-n2nc3c(=O)n(C(C)C(=O)NCCC4=CCCCC4)nc(C)c3c2C)cc1 (stereo unspecified) | 3870 nM

Row | Structure (SMILES) | IC50
79 | COCCNC(=S)N1CCc2cc(OC)c(OC)cc2C1COc1cc(C)cc(C)c1 (stereo unspecified) | 4080 nM
80 | COc1ccc(C(=O)OC(C)C(=O)NC(C)CCc2ccccc2)cc1[N+](=O)[O-] (stereo unspecified) | 549 nM
81 | COc1cccc(NC(=O)CCC(=O)Nc2cc(OC)c(NC(=O)c3cccs3)cc2OC)c1 | 754 nM
82 | c1cc2c(cc1-c1csc(NNC3=NCCCCC3)n1)OCCO2 | 1070 nM
83 | CC(C)(C)c1ccc(-c2csc(NNC3=NCCCCC3)n2)cc1 | 2090 nM
84 | COc1ccc(NC(=O)CCC(=O)Nc2cc(OC)c(NC(=O)c3cccs3)cc2OC)cc1 | 710 nM
85 | COc1ccc(NC(=O)CSc2nc3ccccc3nc2N2CCCC2)cc1Cl | 2850 nM
86 | COc1ccc(OC)c(CCNC(=O)C(C)n2nc(C)c3c(C)n(-c4ccc(C)cc4)nc3c2=O)c1 (stereo unspecified) | 1590 nM
87 | COc1ccc(C(C(=O)NC(C)(C)C)N(CCC(C)C)C(=O)CCC(=O)Nc2cc(C)on2)cc1 (stereo unspecified) | 1200 nM
88 | CCNC(=S)N1CCc2cc(OC)c(OC)cc2C1COc1ccc(F)cc1 (stereo unspecified) | 2280 nM
89 | Cc1cc(C(=O)NC2CCCc3c2cnn3-c2ccc(C)c(C)c2)nc(C)n1 (stereo unspecified) | 2810 nM
90 | Cc1cccc(NC(=O)CSc2nnc(C)c(=O)n2N)c1 | 6650 nM (inactive)
91 | CC(C)Oc1ccc(C(=O)OC(C)C(=O)Nc2nc(-c3cccc([N+](=O)[O-])c3)cs2)cc1 (stereo unspecified) | 866 nM
92 | FC(F)Oc1ccc(-c2csc(NNC3=NCCCCC3)n2)cc1 | 916 nM
93 | COc1ccc(C(=O)NC2CCCc3c2cnn3-c2cccc(C)c2C)o1 (stereo unspecified) | 2560 nM
94 | Cc1ccc(-c2c(C)nn3c(N4CCOCC4)cc(C)nc23)cc1 | 633 nM
95 | CC(C)c1ccc(NC(=O)CSc2nc3ccccc3nc2N2CCCC2)cc1 | 2080 nM
96 | O=C(Cc1coc2ccc3ccccc3c12)NC1CCCc2ccccc21 (stereo unspecified) | 4390 nM
97 | COc1cc(NC(=O)c2cccs2)c(OC)cc1NC(=O)CCC(=O)Nc1ccc(C)cc1 | 790 nM
98 | CCn1cc(CCCC(=O)NCc2cccc(OC)c2)c2ccccc21 | 6430 nM (inactive)
99 | CCN(CC(=O)Nc1ccccc1C(F)(F)F)C(=O)c1cc(-c2cccs2)nn1-c1ccccc1 | 2030 nM
100 | CCOc1ccc(CCNC(=O)COC(=O)/C=C/c2ccc(OC)c(OC)c2)cc1OCC | 1500 nM
101 | CCCCOc1ccc(/C=C/C(=O)OCC(=O)c2c(N)n(C)c(=O)n(C)c2=O)cc1OCC | 28800 nM (inactive)

Reference: PubChem BioAssay AID463191 (Sanford-Burnham Center for Chemical Genomics, 2010)
